We go through ten molecules from ChEMBL document CHEMBL3525925, “In vitro studies on the oxidative metabolism of 20(s)-ginsenoside Rh2 in human, monkey, dog, rat, and mouse liver microsomes, and human liver s9” (Drug Metab Dispos, 2012).

Series [1] deals with Liver microsome. The series is described as follows: Retention time in human liver microsomes treated with 10 uM 20(S)-ginsenoside Rh2 by MS2 spectra. The series is classed as ADME. The method, boiled down:
(§1)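 Samples: incubation mixed with equal volume methanol, centrifuged at 14,000g for 5 min, dried under nitrogen at 40°C, reconstituted. Separated on Eclipse XDB-C18 (4.6 × 150 mm, 5 μm) at 0.5 ml/min. Gradient: 0.1% formic acid in methanol against 0.1% formic acid in 5 mM ammonium acetate, 70% to 100% organic over 17 min. Ion-trap MSn detection.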
In general terms: Microsomes from liver hold many membrane-bound enzymes, among them those of drug oxidation.

For series [2], the system named is Liver. Kind of series: Retention time in human liver S9 fraction treated with 10 uM 20(S)-ginsenoside Rh2 by MS2 spectra. The series is classed as ADME, subcellular. The method, boiled down:
as §1

Series [3] has as its system Liver microsome. The series is described as follows: Drug level in beagle dog liver microsomes treated with 10 uM 20(S)-ginsenoside Rh2 for 60 mins by MS2 spectra. The series is classed as ADME, Canis lupus familiaris. To be noted: 1 h. The method, boiled down: (§2)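 Rh2 at 10 μM final (from methanol stock; 0.1% v/v methanol final) in 100 mM potassium phosphate pH 7.4 with 2 mM NADPH, open-to-air tubes at 37°C. 3 min preincubation, then started with liver microsomes or S9 at 1 mg/ml protein. Incubated 60 min, stopped with equal volume ice-cold acetonitrile. Controls lacked NADPH; duplicates. Metabolites detected by LC/ion-trap MSn.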

Series [4] relates to Liver microsome. Kind of series: Drug level in Sprague-Dawley rat liver microsomes treated with 10 uM 20(S)-ginsenoside Rh2 for 60 mins by MS2 spectra. It is filed as ADME. To be noted: 1 h. The method, boiled down:
as §2

The next series has as its target Cytochrome P450 3A4 (Homo sapiens, UniProt P08684). Kind of series: Drug level in human recombinant CYP3A4 treated with 10 uM 20(S)-ginsenoside Rh2 for 60 mins by MS2 spectra. The series is classed as ADME. To be noted: recombinant enzyme, 1 h. The method, boiled down:
(§3)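 Recombinant human P450 (50 nM) with 10 μM Rh2 under the microsomal conditions: 100 mM potassium phosphate pH 7.4, 2 mM NADPH, 37°C for 60 min. Stopped with equal volume ice-cold acetonitrile. Run in duplicate; products analysed by LC/ion-trap MSn.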

Series [5] relates to Liver. Kind of series: Drug level in CD-1 mouse liver microsomes treated with 10 uM 20(S)-ginsenoside Rh2 for 60 mins by MS2 spectra. The series is classed as ADME. To be noted: 1 h. The method, boiled down: as §2
Series [6] is described as follows: Drug level in cynomolgus monkey liver microsomes treated with 10 uM 20(S)-ginsenoside Rh2 for 60 mins by MS2 spectra. The series is classed as ADME, Macaca fascicularis. The note with it: 1 h. The method, boiled down: as §2
Series [7] has as its system Liver microsome. The series is described as follows: Drug level in human liver microsomes treated with 10 uM 20(S)-ginsenoside Rh2 for 60 mins by MS2 spectra. It is filed as ADME. The note with it: 1 h. The method, boiled down: as §2
Series [8] relates to Liver. Kind of series: Drug level in human liver S9 fraction treated with 10 uM 20(S)-ginsenoside Rh2 for 60 mins by MS2 spectra. The series is classed as ADME, subcellular. To be noted: s9, 1 h. The method, boiled down:
as §2

A further series deals with Cytochrome P450 3A5 (Homo sapiens, UniProt P20815). Kind of series: Drug level in human recombinant CYP3A5 treated with 10 uM 20(S)-ginsenoside Rh2 for 60 mins by MS2 spectra. The series is classed as ADME. To be noted: recombinant enzyme, 1 h. The method, boiled down:
as §3

Cytochrome P450 3A4, sequence (P08684 whole entry): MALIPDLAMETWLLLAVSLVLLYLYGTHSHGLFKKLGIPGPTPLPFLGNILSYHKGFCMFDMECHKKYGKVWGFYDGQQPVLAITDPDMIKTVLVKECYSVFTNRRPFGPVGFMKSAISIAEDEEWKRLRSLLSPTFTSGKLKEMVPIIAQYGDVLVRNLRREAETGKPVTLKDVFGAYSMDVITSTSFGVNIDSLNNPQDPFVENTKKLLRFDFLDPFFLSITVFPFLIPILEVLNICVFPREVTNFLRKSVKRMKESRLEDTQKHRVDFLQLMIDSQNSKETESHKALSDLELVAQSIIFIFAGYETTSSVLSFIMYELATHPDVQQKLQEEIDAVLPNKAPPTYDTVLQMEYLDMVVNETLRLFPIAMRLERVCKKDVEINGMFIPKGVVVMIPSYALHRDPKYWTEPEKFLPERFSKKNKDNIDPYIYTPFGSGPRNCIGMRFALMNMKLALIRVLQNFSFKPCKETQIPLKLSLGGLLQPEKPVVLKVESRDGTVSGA
Cytochrome P450 3A5, sequence (P20815 whole entry): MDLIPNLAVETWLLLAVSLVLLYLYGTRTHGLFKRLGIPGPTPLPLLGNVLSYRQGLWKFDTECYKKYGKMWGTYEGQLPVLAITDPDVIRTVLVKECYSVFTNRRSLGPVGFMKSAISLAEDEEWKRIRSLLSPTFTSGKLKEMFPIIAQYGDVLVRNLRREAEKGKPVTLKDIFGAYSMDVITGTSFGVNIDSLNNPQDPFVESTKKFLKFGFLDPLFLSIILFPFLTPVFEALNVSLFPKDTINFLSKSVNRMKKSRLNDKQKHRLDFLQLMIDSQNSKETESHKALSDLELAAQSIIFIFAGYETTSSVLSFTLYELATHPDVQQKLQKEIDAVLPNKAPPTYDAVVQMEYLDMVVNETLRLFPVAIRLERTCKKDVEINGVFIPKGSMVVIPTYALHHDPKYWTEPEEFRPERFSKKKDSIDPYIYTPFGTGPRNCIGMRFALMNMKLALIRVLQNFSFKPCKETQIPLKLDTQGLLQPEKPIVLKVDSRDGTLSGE

With `CC(O)(CO)[C@H]1CC[C@@](C)([C@H]2CC[C@]3(C)[C@@H]2[C@H](O)C[C@@H]2[C@@]4(C)CC[C@H](O[C@@H]5O[C@H](CO)[C@@H](O)[C@H](O)[C@H]5O)C(C)(C)[C@@H]4CC[C@]23C)O1` (stereo not given in full), the Retention_time in the series on Liver microsome [1] and with Liver [2] was 16.7 min in each case. The Drug metabolism result in the series on Liver microsome [3] is “metabolite_not_detected”; with Liver microsome [4], “metabolite_detected”; at Cytochrome P450 3A4, “metabolite_detected”; with Liver [5], “metabolite_detected”; in [6], “metabolite_detected”; with Liver microsome [7], “metabolite_detected”. Moreover, the Drug metabolism result with Liver [8] is “metabolite_detected”; on Cytochrome P450 3A5, “metabolite_not_detected”.
On to `CC(C)(O)[C@@H]1CC[C@@](C)([C@H]2CC[C@]3(C)[C@@H]2[C@H](O)C[C@@H]2[C@@]4(C)CC[C@H](O[C@@H]5O[C@H](CO)[C@@H](O)[C@H](O)[C@H]5O)C(C)(C)[C@@H]4CC[C@]23C)O1`, for which the Retention_time in the series on Liver microsome [1] and in the series with Liver [2] was 18.9 min in each case. Moreover, the Drug metabolism entry (in the series with Liver microsome [3]; in the series with Liver microsome [4]; on Cytochrome P450 3A4; with Liver [5]; in series [6]; in the series with Liver microsome [7]) was “metabolite_detected” throughout. The Drug metabolism result in the series with Liver [8] and on Cytochrome P450 3A5 was “metabolite_detected” each time.
As to `C/C(=C\CC[C@](C)(O)[C@H]1CC[C@]2(C)[C@@H]1[C@H](O)C[C@@H]1[C@@]3(C)CC[C@H](O[C@@H]4O[C@H](CO)[C@@H](O)[C@H](O)[C@H]4O)C(C)(C)[C@@H]3CC[C@]12C)C(=O)O`, the Retention_time with Liver microsome [1] and with Liver [2] was 14 min throughout. For the same molecule, the Drug metabolism result with Liver microsome [3] is recorded as “metabolite_not_detected”; with Liver microsome [4], “metabolite_detected”; on Cytochrome P450 3A4 it was “metabolite_detected”; in the series with Liver [5], “metabolite_not_detected”; in series [6], “metabolite_detected”; with Liver microsome [7], “metabolite_detected”. Further, the Drug metabolism result is “metabolite_detected” in the series on Liver [8] and “metabolite_not_detected” at Cytochrome P450 3A5.
For the molecule `CC1(C)O[C@H]1CC[C@](C)(O)[C@H]1CC[C@]2(C)[C@@H]1[C@H](O)C[C@@H]1[C@@]3(C)CC[C@H](O[C@@H]4O[C@H](CO)[C@@H](O)[C@H](O)[C@H]4O)C(C)(C)[C@@H]3CC[C@]12C`, the Retention_time with Liver microsome [1] and in the series with Liver [2] was 20 min throughout. For the same molecule, the Drug metabolism result (in the series on Liver microsome [3]; in the series with Liver microsome [4]; at Cytochrome P450 3A4; in the series on Liver [5]; in series [6]; in the series on Liver microsome [7]) was “metabolite_detected” throughout. The values for the Drug metabolism result in the series with Liver [8] and on Cytochrome P450 3A5 were “metabolite_detected” and “metabolite_not_detected”, respectively.
As for `C/C(=C/CC[C@](C)(O)[C@H]1CC[C@]2(C)[C@@H]1[C@H](O)C[C@@H]1[C@@]3(C)CC[C@H](O[C@@H]4O[C@H](CO)[C@@H](O)[C@H](O)[C@H]4O)C(C)(C)[C@@H]3CC[C@]12C)CO`, the Retention_time in the series on Liver microsome [1] and with Liver [2] was 18.3 min each time. Further, the Drug metabolism entry (in the series with Liver microsome [3]; with Liver microsome [4]; at Cytochrome P450 3A4; in the series on Liver [5]; in series [6]; in the series with Liver microsome [7]) was “metabolite_detected” in each case. For the same molecule, the Drug metabolism entry in the series on Liver [8] and at Cytochrome P450 3A5 was “metabolite_detected” each time.
Consider `C/C(=C/CC[C@](C)(O)[C@H]1CC[C@]2(C)[C@@H]1[C@H](O)C[C@@H]1[C@@]3(C)CC[C@H](O[C@@H]4O[C@H](CO)[C@@H](O)[C@H](O)[C@H]4O)C(C)(C)[C@@H]3CC[C@]12C)C(=O)O`, for which the Retention_time in the series with Liver microsome [1] and with Liver [2] was 13.2 min in each case. Further, the Drug metabolism entry in the series on Liver microsome [3] is on record as “metabolite_not_detected”; with Liver microsome [4], “metabolite_detected”; on Cytochrome P450 3A4, “metabolite_detected”; with Liver [5], “metabolite_detected”; in series [6], “metabolite_detected”; in the series with Liver microsome [7], “metabolite_detected”. The Drug metabolism entry is “metabolite_detected” in the series on Liver [8] and “metabolite_not_detected” at Cytochrome P450 3A5.
Take `CC(C)(O)[C@H]1CC[C@@](C)([C@H]2CC[C@]3(C)[C@@H]2[C@H](O)C[C@@H]2[C@@]4(C)CC[C@H](O[C@@H]5O[C@H](CO)[C@@H](O)[C@H](O)[C@H]5O)C(C)(C)[C@@H]4CC[C@]23C)O1`: the Retention_time in the series with Liver microsome [1] and with Liver [2] was 20.2 min throughout. Also, the Drug metabolism entry (with Liver microsome [3]; in the series with Liver microsome [4]; at Cytochrome P450 3A4; with Liver [5]; in series [6]; with Liver microsome [7]) was “metabolite_detected” each time. In addition, the values for the Drug metabolism result in the series with Liver [8] and at Cytochrome P450 3A5 were “metabolite_detected” and “metabolite_not_detected”, respectively.
For `CC(O)(CO)[C@@H]1CC[C@@](C)([C@H]2CC[C@]3(C)[C@@H]2[C@H](O)C[C@@H]2[C@@]4(C)CC[C@H](O[C@@H]5O[C@H](CO)[C@@H](O)[C@H](O)[C@H]5O)C(C)(C)[C@@H]4CC[C@]23C)O1` (stereo not given in full), the Retention_time in the series with Liver microsome [1] and in the series with Liver [2] was 16.2 min throughout. For the same molecule, the Drug metabolism result in the series with Liver microsome [3] was “metabolite_not_detected”; in the series with Liver microsome [4] it was “metabolite_detected”; at Cytochrome P450 3A4, “metabolite_detected”; in the series with Liver [5], “metabolite_detected”; in series [6], “metabolite_detected”; in the series on Liver microsome [7], “metabolite_detected”. In addition, the Drug metabolism result with Liver [8] is “metabolite_detected”; on Cytochrome P450 3A5, “metabolite_not_detected”.
On to `CC1(C)[C@@H](O[C@@H]2O[C@H](CO)[C@@H](O)[C@H](O)[C@H]2O)CC[C@]2(C)[C@H]3C[C@@H](O)[C@@H]4[C@@H]([C@@](C)(O)CC[C@@H]5O[C@@]5(C)CO)CC[C@@]4(C)[C@]3(C)CC[C@@H]12`, for which the Retention_time in the series with Liver microsome [1] and with Liver [2] was 15.6 min in each case. Besides, the Drug metabolism entry with Liver microsome [3] is on record as “metabolite_not_detected”; with Liver microsome [4] it was “metabolite_detected”; at Cytochrome P450 3A4 it was “metabolite_detected”; in the series with Liver [5], “metabolite_detected”; in series [6], “metabolite_detected”; with Liver microsome [7], “metabolite_detected”. The Drug metabolism entry was “metabolite_detected” in the series with Liver [8] and “metabolite_not_detected” at Cytochrome P450 3A5.
On to `CC1(C)[C@@H](O[C@@H]2O[C@H](CO)[C@@H](O)[C@H](O)[C@H]2O)CC[C@]2(C)[C@H]3C[C@@H](O)[C@@H]4[C@@H]([C@@](C)(O)CCC=C(CO)CO)CC[C@@]4(C)[C@]3(C)CC[C@@H]12`, for which the Retention_time with Liver microsome [1] and with Liver [2] was 12.2 min in each case. Further, the Drug metabolism entry (with Liver microsome [3]; in the series on Liver microsome [4]; at Cytochrome P450 3A4; with Liver [5]; in series [6]; in the series with Liver microsome [7]) was “metabolite_detected” in each case. In addition, the Drug metabolism result is listed as “metabolite_detected” in the series on Liver [8] and “metabolite_not_detected” at Cytochrome P450 3A5.
